Results reported in ChEMBL document CHEMBL1158102, “Biologically active triterpenoid saponins from Acanthopanax senticosus” (J Nat Prod, 2006).
Calls of active or inactive are those of the source. The calls are words filed in the database; no cut-off is given here.

What follows are molecules tested against T1, Pancreatic triacylglycerol lipase (Homo sapiens) (UniProt P16233) (assay: Inhibition of pancreatic lipase assessed as umoles of oleic acic released per millimiter of triolein per hour at 1 mg/mL).
T1 sequence (whole entry): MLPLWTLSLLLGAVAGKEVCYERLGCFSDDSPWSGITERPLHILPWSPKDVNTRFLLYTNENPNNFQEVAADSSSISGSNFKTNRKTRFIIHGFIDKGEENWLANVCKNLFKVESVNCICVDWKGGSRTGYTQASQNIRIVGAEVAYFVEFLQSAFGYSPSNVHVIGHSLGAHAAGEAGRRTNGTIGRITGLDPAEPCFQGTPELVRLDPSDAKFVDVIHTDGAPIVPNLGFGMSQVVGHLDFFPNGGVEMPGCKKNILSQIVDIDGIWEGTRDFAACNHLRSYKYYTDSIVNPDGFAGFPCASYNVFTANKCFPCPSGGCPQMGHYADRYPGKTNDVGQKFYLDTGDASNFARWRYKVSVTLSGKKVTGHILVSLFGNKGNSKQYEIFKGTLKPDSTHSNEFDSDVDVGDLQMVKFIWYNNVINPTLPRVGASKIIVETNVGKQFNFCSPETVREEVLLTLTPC
How it was run: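 Lipase activity measured as rate of oleic acid release from triolein. Substrate: sonicated triolein, phosphatidylcholine and taurocholic acid in 0.1 M TES buffer pH 7.0 with 0.1 M NaCl. Incubated with pancreatic lipase (10 units) and sample for 30 min at 37 °C. Free fatty acids extracted, converted to copper salts, reacted with bathocuproine, absorbance read at 480 nm. Means ± SEM of three experiments.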
In the case of `C[C@@H]1O[C@@H](O[C@H]2[C@H](O[C@H]3CC[C@]4(C)[C@H]5CC=C6[C@@H]7C[C@](C)(C(=O)O)CC[C@]7(C(=O)O)CC[C@@]6(C)[C@@H]5CC[C@H]4C3(C)C)OC[C@H](O)[C@@H]2O)[C@H](O)[C@H](O)[C@H]1O`, the inhibition is reported as 44.9%.
With `C[C@@H]1O[C@@H](O[C@H]2[C@H](O[C@H]3CC[C@]4(C)[C@H]5CC=C6[C@@H]7CC(C)(C)CC[C@]7(C(=O)O[C@@H]7O[C@H](CO[C@@H]8O[C@H](CO)[C@@H](O[C@@H]9O[C@@H](C)[C@H](O)[C@@H](O)[C@H]9O)[C@H](O)[C@H]8O)[C@@H](O)[C@H](O)[C@H]7O)[C@H](O)C[C@@]6(C)[C@@H]5CC[C@H]4C3(C)C)OC[C@H](O)[C@@H]2O)[C@H](O)[C@H](O)[C@H]1O` the inhibition was 38.3%.
In the case of `C=C(C)[C@@H]1CC[C@]2(C(=O)O[C@@H]3O[C@H](CO[C@@H]4O[C@H](CO)[C@@H](O[C@@H]5O[C@@H](C)[C@H](O)[C@@H](O)[C@H]5O)[C@H](O)[C@H]4O)[C@@H](O)[C@H](O)[C@H]3O)CC[C@]3(C)[C@H](C[C@H]4OC(=O)C[C@@H](O)[C@]5(C)[C@@H]4[C@@]3(C)CC[C@H]5C(=C)C)[C@@H]12`, the inhibition is reported as 56.1%.
`C=C1CC[C@]2(C(=O)O[C@@H]3O[C@H](CO[C@@H]4O[C@H](COC(C)=O)[C@@H](O[C@@H]5O[C@@H](C)[C@H](O)[C@@H](O)[C@H]5O)[C@H](O)[C@H]4O)[C@@H](O)[C@H](O)[C@H]3O)CC[C@]3(C)C(=CC[C@H]4[C@H]3CC[C@H]3C(C)(C)[C@@H](O[C@@H]5OC[C@H](O)[C@H](O)[C@H]5O[C@@H]5O[C@@H](C)[C@H](O)[C@@H](O)[C@H]5O)CC[C@]43C)[C@@H]2C1` gave an inhibition of -80.5%.
With `CC(=O)OC[C@H]1O[C@@H](OC[C@H]2O[C@@H](OC(=O)[C@]34CCC(C)(C)C[C@H]3C3=CC[C@H]5[C@@H](CC[C@H]6C(C)(C)[C@@H](O[C@@H]7OC[C@H](O)[C@H](O)[C@H]7O[C@@H]7O[C@H](CO)[C@@H](O)[C@H](O)[C@H]7O)CC[C@]56C)[C@]3(C)CC4)[C@H](O)[C@@H](O)[C@@H]2O)[C@H](O)[C@@H](O)[C@@H]1O[C@@H]1O[C@@H](C)[C@H](O)[C@@H](O)[C@H]1O` the Activity was “inactive”.
`C=C(C)[C@@H]1CC[C@]2(C(=O)O[C@@H]3O[C@H](CO[C@@H]4O[C@H](CO)[C@@H](O[C@@H]5O[C@@H](C)[C@H](O)[C@@H](O)[C@H]5O)[C@H](O)[C@H]4O)[C@@H](O)[C@H](O)[C@H]3O)CC[C@]3(C)[C@H](CC[C@@H]4[C@@](C)(CCC(=O)O)[C@H](C(=C)C)CC[C@]43C)[C@@H]12` was tested, and the inhibition was 44.6%.
`C=C1CC[C@]2(C(=O)O[C@@H]3O[C@H](CO[C@@H]4O[C@H](CO)[C@@H](O[C@@H]5O[C@@H](C)[C@H](O)[C@@H](O)[C@H]5O)[C@H](O)[C@H]4O)[C@@H](O)[C@H](O)[C@H]3O)CC[C@]3(C)C(=CC[C@H]4[C@H]3CC[C@H]3C(C)(C)[C@@H](O[C@@H]5OC[C@H](O)[C@H](O)[C@H]5O[C@@H]5O[C@H](CO)[C@@H](O)[C@H](O)[C@H]5O)CC[C@]43C)[C@@H]2C1` was tested, and the Activity was “inactive”.
Molecule `C[C@@H]1O[C@@H](O[C@H]2[C@H](O[C@H]3CC[C@]4(C)[C@H]5CC=C6[C@@H]7C[C@](C)(CO)CC[C@]7(C(=O)O)CC[C@@]6(C)[C@@H]5CC[C@H]4C3(C)C)OC[C@H](O)[C@@H]2O)[C@H](O)[C@H](O)[C@H]1O` has an inhibition of 33%.
With `C[C@@H]1O[C@@H](O[C@H]2[C@H](O[C@H]3CC[C@]4(C)[C@H]5CC=C6[C@@H]7CC(C)(C)CC[C@]7(C(=O)O[C@@H]7O[C@H](CO[C@@H]8O[C@H](CO)[C@@H](O[C@@H]9O[C@@H](C)[C@H](O)[C@@H](O)[C@H]9O)[C@H](O)[C@H]8O)[C@@H](O)[C@H](O)[C@H]7O)CC[C@@]6(C)[C@]5(C)CC[C@H]4C3(C)C)OC[C@H](O)[C@@H]2O)[C@H](O)[C@H](O)[C@H]1O` the Activity was “inactive”.
With `C=C1CC[C@]2(C(=O)O[C@@H]3O[C@H](CO[C@@H]4O[C@H](COC(C)=O)[C@@H](O[C@@H]5O[C@@H](C)[C@H](O)[C@@H](O)[C@H]5O)[C@H](O)[C@H]4O)[C@@H](O)[C@H](O)[C@H]3O)CC[C@]3(C)C(=CC[C@H]4[C@H]3CC[C@H]3C(C)(C)[C@@H](O[C@@H]5OC[C@H](O)[C@H](O)[C@H]5O[C@@H]5O[C@H](CO)[C@@H](O)[C@H](O)[C@H]5O)CC[C@]43C)[C@@H]2C1` the Activity was “inactive”.
For `C[C@@H]1O[C@@H](O[C@H]2[C@H](O)[C@@H](O)[C@H](OC[C@H]3O[C@@H](OC(=O)[C@]45CCC(C)(C)C[C@H]4C4=CC[C@@H]6[C@@]7(C)CC[C@H](O[C@@H]8OC[C@H](O)[C@H](O)[C@H]8O)C(C)(C)[C@@H]7CC[C@@]6(C)[C@]4(C)CC5)[C@H](O)[C@@H](O)[C@@H]3O)O[C@@H]2CO)[C@H](O)[C@H](O)[C@H]1O`, the Activity was “inactive”.
With `C=C1CC[C@]2(C(=O)O[C@@H]3O[C@H](CO[C@@H]4O[C@H](CO)[C@@H](O[C@@H]5O[C@@H](C)[C@H](O)[C@@H](O)[C@H]5O)[C@H](O)[C@H]4O)[C@@H](O)[C@H](O)[C@H]3O)CC[C@]3(C)C(=CC[C@H]4[C@H]3CC[C@H]3C(C)(C)[C@@H](O[C@@H]5OC[C@H](O)[C@H](O)[C@H]5O[C@@H]5O[C@@H](C)[C@H](O)[C@@H](O)[C@H]5O)CC[C@]43C)[C@@H]2C1` the Activity was “inactive”.
`C=C1CC[C@]2(C(=O)O[C@@H]3O[C@H](CO[C@@H]4O[C@H](COC(C)=O)[C@@H](O[C@@H]5O[C@@H](C)[C@H](O)[C@@H](O)[C@H]5O)[C@H](O)[C@H]4O)[C@@H](O)[C@H](O)[C@H]3O)CC[C@]3(C)C(=CC[C@H]4[C@H]3CC[C@H]3C(C)(C)[C@@H](O[C@@H]5OC[C@H](O)[C@H](O)[C@H]5O)CC[C@]43C)[C@@H]2C1` showed an inhibition of -46.7%.
In the case of `C=C1CC[C@]2(C(=O)O[C@@H]3O[C@H](CO[C@@H]4O[C@H](CO)[C@@H](O[C@@H]5O[C@@H](C)[C@H](O)[C@@H](O)[C@H]5O)[C@H](O)[C@H]4O)[C@@H](O)[C@H](O)[C@H]3O)CC[C@]3(C)C(=CC[C@H]4[C@H]3CC[C@H]3C(C)(C)[C@@H](O[C@@H]5OC[C@H](O)[C@H](O)[C@H]5O)CC[C@]43C)[C@@H]2C1`, the inhibition is reported as 46.5%.
`CC(=O)OC[C@H]1O[C@@H](OC[C@H]2O[C@@H](OC(=O)[C@]34CCC(C)(C)C[C@H]3C3=CC[C@H]5[C@@H](CC[C@H]6C(C)(C)[C@@H](O[C@@H]7OC[C@H](O)[C@H](O)[C@H]7O[C@@H]7O[C@@H](C)[C@H](O)[C@@H](O)[C@H]7O)CC[C@]56C)[C@]3(C)CC4)[C@H](O)[C@@H](O)[C@@H]2O)[C@H](O)[C@@H](O)[C@@H]1O[C@@H]1O[C@@H](C)[C@H](O)[C@@H](O)[C@H]1O` was tested, and the Activity was “inactive”.
